The text below walks through data of ChEMBL document CHEMBL4316611, “Design, synthesis and evaluation of novel (S)-tryptamine derivatives containing an allyl group and an aryl sulfonamide unit as anticancer agents” (Bioorg Med Chem Lett, 2019).

Experiment [1] concerns HepG2. Briefly: Induction of apoptosis in human HepG2 cells assessed as late apoptotic cells level at 30 uM incubated for 48 hrs by Annexin V-FITC/propidium iodide staining based flow cytometry (reference value: 2.02%). It counts as functional.
Experiment [2] concerns HepG2. The experiment is described as follows: Induction of apoptosis in human HepG2 cells assessed as early apoptotic cells level at 10 uM incubated for 48 hrs by Annexin V-FITC/propidium iodide staining based flow cytometry (reference value: 2.89%). In kind it is functional. (A flow cytometer gives signals particle by particle.)
Experiment [3] relates to HepG2. The experiment is described as follows: Induction of cell cycle arrest in human HepG2 cells assessed as accumulation at G1 phase at 15 uM incubated for 24 hrs by propidium iodide staining based flow cytometry (reference value: 39.79%). It counts as functional.
In a further experiment the test system is A549. The experiment is described as follows: Cytotoxicity in human A549 cells assessed as reduction in cell viability incubated for 48 hrs by MTT assay. It counts as functional, cell-based. Particulars: A549, 48 h. In a few lines:
(§1)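 MTT viability assay; cells exposed continuously to compounds for 48 h. IC50 values reported as mean ± SD. Cisplatin served as positive control.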
Background: Formazan colour is commonly taken as a measure of viable cells.

Experiment [4] has as its system HepG2. Briefly: Induction of cell cycle arrest in human HepG2 cells assessed as accumulation at G1 phase at 35 uM incubated for 24 hrs by propidium iodide staining based flow cytometry (reference value: 39.79%). In kind it is functional.
Experiment [5] concerns HepG2. The experiment is described as follows: Induction of cell cycle arrest in human HepG2 cells assessed as accumulation at G1 phase incubated for 24 hrs by propidium iodide staining based flow cytometry. In kind it is functional.
Experiment [6] concerns HepG2. The experiment is described as follows: Induction of cell cycle arrest in human HepG2 cells assessed as accumulation at G1 phase at 25 uM incubated for 24 hrs by propidium iodide staining based flow cytometry (reference value: 39.79%). In kind it is functional.
Another experiment deals with HeLa. Briefly: Cytotoxicity in human HeLa cells assessed as reduction in cell viability incubated for 48 hrs by MTT assay. It counts as functional, cell-based. The procedure, abridged: as §1
For experiment [7], the system named is HepG2. The experiment is described as follows: Induction of apoptosis in human HepG2 cells assessed as necrotic cells level at 10 uM incubated for 48 hrs by Annexin V-FITC/propidium iodide staining based flow cytometry (reference value: 0.53%). It counts as functional.
Experiment [8] has as its system HepG2. The experiment is described as follows: Induction of apoptosis in human HepG2 cells assessed as necrotic cells level at 20 uM incubated for 48 hrs by Annexin V-FITC/propidium iodide staining based flow cytometry (reference value: 0.53%). In kind it is functional.
Experiment [9] deals with HepG2. The experiment is described as follows: Induction of apoptosis in human HepG2 cells assessed as early apoptotic cells level at 30 uM incubated for 48 hrs by Annexin V-FITC/propidium iodide staining based flow cytometry (reference value: 2.89%). It counts as functional.
In experiment [10] the test system is HepG2. Briefly: Inhibition of colony formation in human HepG2 cells incubated for 14 days by Giemsa staining based assay. In kind it is functional, cell-based. In a few lines: (§2)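 Colony formation assay: cells exposed at 0, 2.5, 5 and 7.5 μM for 2 weeks. Colonies imaged and quantified by image analysis. Inhibition rate expressed as mean ± SD against control.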

In experiment [11] the test system is HepG2. The experiment is described as follows: Induction of apoptosis in human HepG2 cells assessed as early apoptotic cells level at 20 uM incubated for 48 hrs by Annexin V-FITC/propidium iodide staining based flow cytometry (reference value: 2.89%). In kind it is functional.
In experiment [12] the test system is HepG2. The experiment is described as follows: Induction of apoptosis in human HepG2 cells assessed as necrotic cells level at 30 uM incubated for 48 hrs by Annexin V-FITC/propidium iodide staining based flow cytometry (reference value: 0.53%). It counts as functional.
The test system of experiment [13] is HepG2. The experiment is described as follows: Induction of apoptosis in human HepG2 cells assessed as late apoptotic cells level at 20 uM incubated for 48 hrs by Annexin V-FITC/propidium iodide staining based flow cytometry (reference value: 2.02%). It counts as functional.
The subject of experiment [14] is HepG2. The experiment is described as follows: Induction of apoptosis in human HepG2 cells assessed as viable cells level at 10 uM incubated for 48 hrs by Annexin V-FITC/propidium iodide staining based flow cytometry (reference value: 94.56%). It counts as functional.
Experiment [15] relates to HepG2. Briefly: Induction of apoptosis in human HepG2 cells assessed as viable cells level at 30 uM incubated for 48 hrs by Annexin V-FITC/propidium iodide staining based flow cytometry (reference value: 94.56%). In kind it is functional.
In experiment [16] the test system is HepG2. Briefly: Cytotoxicity in human HepG2 cells assessed as reduction in cell viability incubated for 48 hrs by MTT assay. In kind it is functional, cell-based. Particulars: HepG2, 48 h. The procedure, abridged: as §1
For experiment [17], the system named is HepG2. Briefly: Induction of apoptosis in human HepG2 cells assessed as late apoptotic cells level at 10 uM incubated for 48 hrs by Annexin V-FITC/propidium iodide staining based flow cytometry (reference value: 2.02%). In kind it is functional.
The test system of another experiment is CNE. The experiment is described as follows: Cytotoxicity in human CNE1 cells assessed as reduction in cell viability incubated for 48 hrs by MTT assay. In kind it is functional, cell-based. In a few lines:
as §1

Experiment [18] has as its system HepG2. Briefly: Induction of apoptosis in human HepG2 cells assessed as viable cells level at 20 uM incubated for 48 hrs by Annexin V-FITC/propidium iodide staining based flow cytometry (reference value: 94.56%). It counts as functional.
Experiment [19] has as its system HepG2. Briefly: Inhibition of colony formation in human HepG2 cells at 7.5 uM incubated for 14 days by Giemsa staining based assay. It counts as functional. The following applies: HepG2, 336 h. In a few lines: as §2

Molecules are shown by their SMILES.

`C=CC[C@@H](Cc1c[nH]c2ccccc12)NS(=O)(=O)c1c(C(C)C)cc(C(C)C)cc1C(C)C`: the Activity was 20.25% in the experiment on HepG2 [1]; 6.63% in the experiment on HepG2 [2]; 44.89% in the experiment on HepG2 [3]; 53.35% with HepG2 [4]; “Dose-dependent effect” with HepG2 [5]; 48.82% in the experiment on HepG2 [6]. The Activity is 0.69% with HepG2 [7]; 0.75% with HepG2 [8]; 53.46% in the experiment on HepG2 [9]; 21.29% in the experiment with HepG2 [11]; 0.91% with HepG2 [12]; 4.85% in the experiment with HepG2 [13]. Further, the Activity is on record as 89.7% in the experiment on HepG2 [14], 25.38% with HepG2 [15], 2.96% in the experiment with HepG2 [17] and 73.08% with HepG2 [18]. Besides, the IC50 – broadly, the midpoint of a concentration-inhibition curve – in the experiment on A549 stood at 18.7 µM; in the experiment with HeLa, 16.5 µM; in the experiment with HepG2 [16], 16.5 µM; with CNE it was 18.3 µM. Moreover, the inhibition (in general, the change of the read-out against control, counted positive when it falls) with HepG2 [10] is “Dose-dependent effect”. For the same compound, the inhibition at 7.5 µM in the experiment on HepG2 [19] amounted to 95%.
